Measured values: the RNAGym collection of RNA variant scans (doi:10.1038/nmeth.2970)

B1: NELF-E aptamer (parent)
chain: CCCAACGACUGCCGAGCGAGAUUACGCUUGAGCGCCCCACUGAGGAUGCCCACGGGCGAUUGGGGCACGG

Variants of: B1
Assay: HiTS-RAP
Conditions: with NELF-E (Drosophila)
Outline: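 Aptamer DNA templates carrying a T7 promoter and ter site were sequenced on an Illumina GAIIx flowcell, then transcribed in situ by T7 RNA polymerase and halted by GST-Tus (30 minutes, 37°C). Clusters were imaged after 30-minute room-temperature equilibration with NELF-E-mOrange at 0.064 to 1000 nM in HEPES binding buffer, and only the first binding curve was used. Intensities were normalised to sequencing intensity and averaged per sequence. Kd came from weighted Hill fits, keeping fits with variance below 1,000,000.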

CCCAACGACUGCCGAGCACGAUUACGCUUGAGCGCCCCACUGAGGAUGCCCACGGGCGAUUGGGGCACGG was tested. Which Kd did it give?
The Kd was 6.3 nM.

For CCCAACGACUGCCGAGCAGGAUUACGCUUGAGCGCCCCACUGAGGAUGCCCACGGGCGAUUGGGGCACGG, which Kd is on record?
The Kd was 5.36 nM.

Which Kd does the source give for CCCAACGACUGCCGAGCGUGAUUACGCUUGAGCGCCCCACGGAGGAUGCCCACGGGCGAUUGGGGCACGG here?
Its Kd is 4.74 nM.

How did the Kd turn out when CCCAACGACUGCCGAGCAAUAUUACGCUUGAGCGCCCCACUGAGGAUGCCCACGGGCGAUUGGGGCACGG was run?
The Kd was 8.6 nM.

Which Kd does the source give for CCCAACGACUGCCGAGCAAGAUUACGCUUGAGCGCCCCACGGAGGAUGCCCACGGGCGAUUGGGGCACGG here?
The Kd was 4.87 nM.

For CCCAACGACUGCCGAGCGGGAUUACGCUUGAGCGCCCCACUGAGGAUGCCCACGGGCGAUAGGGGCACGG, which Kd is on record?
Its Kd is 24.3 nM.

For CCCAACGACUGCCGAGCGGGAUUACGCUUGAGCGCCCCACUGAGGAUGCCCACGGGCGAUUGGGUCACGG, which Kd is on record?
The Kd was 7.38 nM.

CCCAACGACUGCCGAGCGGGAUUACGCUUGAGCGCCCCACUGAGGAUGCCCACGGGCGAUUGGGACACGG was tested. Which Kd did it give?
Its Kd is 6.12 nM.

How did the Kd turn out when CCCAACGACUGCCGAGCGAAAUUACGCUUGAGCGCCCCACUGAGGAUGCCCACGGGCGAUUGGGGCACGG was run?
The Kd was 5.25 nM.

For CCCAACGACUGCCGAGCGGGAUUACGCUUGAGCGCCCCACUGAGGAUGCCCACGGGCGAUUGGAGCACGG, which Kd is on record?
The Kd was 6.54 nM.

CCCAACGACUGCCGAGCGGGAUUACGCUUGAGCGCCCCACUGAGGAUGCCCACGGGUGAUUGGGGCACGG was tested. Which Kd did it give?
The Kd was 4.99 nM.

With CCCAACGACUGCCGAGCGGGAUUACGCUUGAGCGCCCCACUGAGGAGGCCCACGGGCGAUUGGGGCACGG as the variant, how does the Kd read?
Its Kd is 7.16 nM.

For CCCAACGACUGCCGAGCGGGAUUACGCUUGAGCGCCCCACUGGGGAUGCCCACGGGCGAUUGGGGCACGG, which Kd is on record?
The Kd was 8.78 nM.

For CCCAACGACUGCCGAGCGUGUUUACGCUUGAGCGCCCCACUGAGGAUGCCCACGGGCGAUUGGGGCACGG, which Kd is on record?
The Kd was 6.8 nM.

Which Kd does the source give for CCCAACGACUGCCGAGCAAGAUUACACUUGAGCGCCCCACUGAGGAUGCCCACGGGCGAUUGGGGCACGG here?
The Kd was 6.84 nM.

CCCAACGACUGCCGAGCGGGAUUACGCUCGAGCGCCCCACUGAGGAUGCCCACGGGCGAUUGGGGCACGG was tested. Which Kd did it give?
The Kd was 6.11 nM.

CCCAACGACUGCCGAGCGGGAUUACGCUAGAGCGCCCCACUGAGGAUGCCCACGGGCGAUUGGGGCACGG was tested. Which Kd did it give?
The Kd was 3.96 nM.

For CCCAACGACUGCCGAGCGGGAUUACGCUGGAGCGCCCCACUGAGGAUGCCCACGGGCGAUUGGGGCACGG, which Kd is on record?
The Kd was 5.87 nM.

For CCCAACGACUGCCGAGCGGGAUGACGCUUGAGCGCCCCACUGAGGAUGCCCACGGGCGAUUGGGGCACGG, which Kd is on record?
The Kd was 6.11 nM.

How did the Kd turn out when CCCAACGACUGCCGAGCGGGAUUACGCUUGGGCGCCCCACUGAGGAUGCCCACGGGCGAUUGGGGCACGG was run?
The Kd was 6.72 nM.

With CCCAACGACUGCCGAGCGGGAUUACGCUUGUGCGCCCCACUGAGGAUGCCCACGGGCGAUUGGGGCACGG as the variant, how does the Kd read?
Its Kd is 5.3 nM.

How did the Kd turn out when CCCAACGACUGCCGAGCGGGAUUAUGCUUGAGCGCCCCACUGAGGAUGCCCACGGGCGAUUGGGGCACGG was run?
Its Kd is 6.25 nM.

How did the Kd turn out when CCCAACGACUGCCGAGCGGGAUUAGGCUUGAGCGCCCCACUGAGGAUGCCCACGGGCGAUUGGGGCACGG was run?
The Kd was 5.29 nM.

For CCCAACGACUGCCGAGCAAGAUUGCGCUUGAGCGCCCCACUGAGGAUGCCCACGGGCGAUUGGGGCACGG, which Kd is on record?
Its Kd is 5.85 nM.

With CCCAACGACUGCCGAGCAAGAUUACGCUGGAGCGCCCCACUGAGGAUGCCCACGGGCGAUUGGGGCACGG as the variant, how does the Kd read?
The Kd was 5.68 nM.

CCCAACGACUGCCGAGCGGGGUUACGCUUGAGCGCCCCACUGAGGAUGCCCACGGGCGAUUGGGGCACGG was tested. Which Kd did it give?
The Kd was 6.58 nM.

Which Kd does the source give for CCCAACGACUGCCGAGCGGGAUUACGCUUGAGCGCCCCACUGAGGAUGCCCACAGGCGAUUGGGGCACGG here?
The Kd was 15.1 nM.

How did the Kd turn out when CCCAACGACUGCCGAGCUAGAUGACGCUUGAGCGCCCCACUGAGGAUGCCCACGGGCGAUUGGGGCACGG was run?
Its Kd is 6.43 nM.

How did the Kd turn out when CCCAACGACUGCCGAGCGGGAUUACGCCUGAGCGCCCCACUGAGGAUGCCCACGGGCGAUUGGGGCACGG was run?
The Kd was 9.82 nM.

How did the Kd turn out when CCCAACGACUGCCGAGCGUGAUUACGCUGGAGCGCCCCACUGAGGAUGCCCACGGGCGAUUGGGGCACGG was run?
Its Kd is 5.71 nM.

How did the Kd turn out when CCCAACGACUGCCGAGCAAGAUUACGCUUGAGCGCCCCACUGAGGAUGCCCACGGGCGAUUGGGGCACGG was run?
Its Kd is 4.61 nM.

How did the Kd turn out when CCCAACGACUGCCGAGCCAGAUUACGCUUGAGCGCCCCACUGAGGAUGCCCACGGGCGAUUGGGGCACGG was run?
The Kd was 6.13 nM.

How did the Kd turn out when CCCAACGACUGCCGAGCUAGAUUACGCUUGAGCGCCCCACUGAGGAUGCCCACGGGCGAUUGGGGCACGG was run?
The Kd was 5.57 nM.

How did the Kd turn out when CCCAACGACUGCCGAGCGGGAUUACGCUUGAGCGCCCCACUGAGGAUGCCCACGGGCGAUUGGGGCUCGG was run?
Its Kd is 5.89 nM.

Which Kd does the source give for CCCAACGACUGCCGAGCGGGAUUACGCUUGAGCGCCCCACUGAGGAUGCCCACGGGCGAUUGGGGCGCGG here?
Its Kd is 5.94 nM.

How did the Kd turn out when CCCAACGACUGCCGAGCGAAAUUGCGCUUGAGCGCCCCACUGAGGAUGCCCACGGGCGAUUGGGGCACGG was run?
The Kd was 6.46 nM.

Which Kd does the source give for CCCAACGACUGCCGAGCGUGAUGACGCUUGAGCGCCCCACUGAGGAUGCCCACGGGCGAUUGGGGCACGG here?
Its Kd is 6.66 nM.

CCCAACGACUGCCGAGCGUGAGUACGCUUGAGCGCCCCACUGAGGAUGCCCACGGGCGAUUGGGGCACGG was tested. Which Kd did it give?
Its Kd is 6 nM.

For CCCAACGACUGCCGAGCGAAGUUACGCUUGAGCGCCCCACUGAGGAUGCCCACGGGCGAUUGGGGCACGG, which Kd is on record?
Its Kd is 7.05 nM.
